In ChEMBL document CHEMBL3392991, “Structure-based design of bacterial nitric oxide synthase inhibitors” (J Med Chem, 2015):
The source made the active and inactive calls. No cut-off for these calls is given here.

Columns and labels:
[1] = test system: Bacillus subtilis; test: Displacement of imidazole from Bacillus subtilis NOS
[2] = test system: Bacillus subtilis; test: Displacement of imidazole from Bacillus subtilis NOS in presence of 50 uM H4B
[3] = test system: Bacillus subtilis; test: Inhibition of NADPH-dependent Bacillus subtilis NOS using bBiDomain and Escherichia coli flavodoxin reductase YumC assessed as nitrite level up to 800 uM by Griess reaction
In short: (§1)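 bBiDomain with the flavodoxin reductase YumC, NADPH-driven, 50 μM H4B included. Inhibitor tested over a range of concentrations. Nitrite measured at a single time point.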

[4] = test system: Bacillus subtilis; test: Inhibition of NADPH-dependent Bacillus subtilis NOS using bBiDomain and Escherichia coli flavodoxin reductase YumC assessed as nitrite level at 300 uM by Griess reaction; parameters: Activity: scale not given: the % may be the effect or the level left; in short: as §1
[5] = target: Nitric oxide synthase 1 (Rattus norvegicus, UniProt P29476); test: Inhibition of rat nNOS
[6] = target: T1, Nitric oxide synthase 3 (Bos taurus, UniProt P29473); test: Inhibition of bovine eNOS
T1 sequence (P29473 whole entry): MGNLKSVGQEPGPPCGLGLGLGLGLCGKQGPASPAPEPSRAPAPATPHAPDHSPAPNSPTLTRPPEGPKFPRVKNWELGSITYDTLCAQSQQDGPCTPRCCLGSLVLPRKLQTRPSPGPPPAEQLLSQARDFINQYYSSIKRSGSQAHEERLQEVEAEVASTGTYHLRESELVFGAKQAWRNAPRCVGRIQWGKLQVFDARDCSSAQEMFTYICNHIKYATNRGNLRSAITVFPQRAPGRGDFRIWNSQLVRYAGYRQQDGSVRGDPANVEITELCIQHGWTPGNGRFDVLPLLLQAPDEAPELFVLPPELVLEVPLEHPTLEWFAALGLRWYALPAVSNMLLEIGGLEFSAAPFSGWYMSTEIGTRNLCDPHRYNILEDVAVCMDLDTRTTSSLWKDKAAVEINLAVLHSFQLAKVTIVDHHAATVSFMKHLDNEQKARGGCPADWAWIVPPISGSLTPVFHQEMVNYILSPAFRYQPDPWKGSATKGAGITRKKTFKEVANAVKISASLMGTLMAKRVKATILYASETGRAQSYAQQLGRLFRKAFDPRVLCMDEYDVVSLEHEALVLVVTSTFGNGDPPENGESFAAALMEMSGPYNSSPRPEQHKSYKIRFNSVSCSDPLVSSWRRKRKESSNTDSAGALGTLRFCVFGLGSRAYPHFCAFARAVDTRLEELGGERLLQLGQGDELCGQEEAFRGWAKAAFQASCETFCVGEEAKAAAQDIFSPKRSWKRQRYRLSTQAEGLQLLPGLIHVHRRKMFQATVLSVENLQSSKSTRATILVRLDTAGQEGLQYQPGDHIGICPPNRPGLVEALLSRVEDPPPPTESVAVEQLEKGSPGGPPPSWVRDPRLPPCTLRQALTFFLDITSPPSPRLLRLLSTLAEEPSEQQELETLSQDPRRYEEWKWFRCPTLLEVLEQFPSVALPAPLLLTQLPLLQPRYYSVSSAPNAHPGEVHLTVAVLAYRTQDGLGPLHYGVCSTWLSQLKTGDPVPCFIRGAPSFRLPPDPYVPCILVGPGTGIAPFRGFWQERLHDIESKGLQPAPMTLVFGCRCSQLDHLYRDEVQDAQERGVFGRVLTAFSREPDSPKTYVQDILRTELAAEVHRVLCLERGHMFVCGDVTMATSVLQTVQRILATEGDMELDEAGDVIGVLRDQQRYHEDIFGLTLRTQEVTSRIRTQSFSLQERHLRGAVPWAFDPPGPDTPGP

[7] = target: T2, Nitric oxide synthase, inducible (Mus musculus, UniProt P29477); test: Inhibition of mouse iNOS
T2 sequence (P29477 whole entry): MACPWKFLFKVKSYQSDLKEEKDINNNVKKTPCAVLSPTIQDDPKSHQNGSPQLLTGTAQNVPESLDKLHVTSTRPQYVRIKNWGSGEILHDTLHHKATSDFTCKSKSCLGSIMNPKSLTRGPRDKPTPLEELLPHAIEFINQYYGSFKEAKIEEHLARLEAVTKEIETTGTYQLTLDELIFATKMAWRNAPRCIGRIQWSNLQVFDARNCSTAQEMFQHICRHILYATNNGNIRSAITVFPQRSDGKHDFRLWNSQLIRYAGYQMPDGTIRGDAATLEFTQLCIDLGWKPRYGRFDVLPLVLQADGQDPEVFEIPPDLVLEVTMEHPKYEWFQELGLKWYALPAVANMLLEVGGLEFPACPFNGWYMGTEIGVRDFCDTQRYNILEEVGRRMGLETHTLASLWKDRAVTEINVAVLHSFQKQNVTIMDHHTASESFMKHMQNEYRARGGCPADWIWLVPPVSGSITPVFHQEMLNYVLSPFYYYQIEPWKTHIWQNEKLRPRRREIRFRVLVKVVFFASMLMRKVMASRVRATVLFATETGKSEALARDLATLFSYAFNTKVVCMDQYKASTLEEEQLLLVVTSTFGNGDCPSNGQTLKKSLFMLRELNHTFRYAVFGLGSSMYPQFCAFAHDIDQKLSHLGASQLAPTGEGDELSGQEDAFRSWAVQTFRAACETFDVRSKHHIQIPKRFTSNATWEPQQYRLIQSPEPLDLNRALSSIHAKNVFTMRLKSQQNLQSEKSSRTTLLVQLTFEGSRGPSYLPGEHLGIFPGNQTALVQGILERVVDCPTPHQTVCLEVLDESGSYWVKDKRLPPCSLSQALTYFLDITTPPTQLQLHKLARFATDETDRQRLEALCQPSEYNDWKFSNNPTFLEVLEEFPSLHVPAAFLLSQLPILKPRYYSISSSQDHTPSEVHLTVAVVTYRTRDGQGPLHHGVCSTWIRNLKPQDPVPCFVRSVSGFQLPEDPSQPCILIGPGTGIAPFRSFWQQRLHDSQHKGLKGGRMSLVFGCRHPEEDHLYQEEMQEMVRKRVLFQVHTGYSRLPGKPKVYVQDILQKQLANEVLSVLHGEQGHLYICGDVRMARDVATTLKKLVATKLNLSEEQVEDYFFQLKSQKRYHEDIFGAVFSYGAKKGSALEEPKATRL

[8] = test system: Bacillus subtilis; test: Antibacterial activity against delta nos Bacillus subtilis assessed as bacterial growth up to 800 uM measured after overnight incubation relative to control; type: functional; conditions: in the assay text read “at 500 uM” for “up to 800 uM”
In short: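 WT (ATCC 23857) and Δnos strains grown to OD600 ≈ 1.0, diluted to OD600 0.6 in LB, then mixed with M9 minimal media with or without NOS inhibitor (final 500 μM) and/or acriflavine (final 800 μM). 30 min at 30 °C, serially diluted, plated on LB agar + 0.5% glucose, overnight at 37 °C. CFU counted; percent survival relative to untreated cells.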

Chain of Nitric oxide synthase 1 (P29476 whole entry): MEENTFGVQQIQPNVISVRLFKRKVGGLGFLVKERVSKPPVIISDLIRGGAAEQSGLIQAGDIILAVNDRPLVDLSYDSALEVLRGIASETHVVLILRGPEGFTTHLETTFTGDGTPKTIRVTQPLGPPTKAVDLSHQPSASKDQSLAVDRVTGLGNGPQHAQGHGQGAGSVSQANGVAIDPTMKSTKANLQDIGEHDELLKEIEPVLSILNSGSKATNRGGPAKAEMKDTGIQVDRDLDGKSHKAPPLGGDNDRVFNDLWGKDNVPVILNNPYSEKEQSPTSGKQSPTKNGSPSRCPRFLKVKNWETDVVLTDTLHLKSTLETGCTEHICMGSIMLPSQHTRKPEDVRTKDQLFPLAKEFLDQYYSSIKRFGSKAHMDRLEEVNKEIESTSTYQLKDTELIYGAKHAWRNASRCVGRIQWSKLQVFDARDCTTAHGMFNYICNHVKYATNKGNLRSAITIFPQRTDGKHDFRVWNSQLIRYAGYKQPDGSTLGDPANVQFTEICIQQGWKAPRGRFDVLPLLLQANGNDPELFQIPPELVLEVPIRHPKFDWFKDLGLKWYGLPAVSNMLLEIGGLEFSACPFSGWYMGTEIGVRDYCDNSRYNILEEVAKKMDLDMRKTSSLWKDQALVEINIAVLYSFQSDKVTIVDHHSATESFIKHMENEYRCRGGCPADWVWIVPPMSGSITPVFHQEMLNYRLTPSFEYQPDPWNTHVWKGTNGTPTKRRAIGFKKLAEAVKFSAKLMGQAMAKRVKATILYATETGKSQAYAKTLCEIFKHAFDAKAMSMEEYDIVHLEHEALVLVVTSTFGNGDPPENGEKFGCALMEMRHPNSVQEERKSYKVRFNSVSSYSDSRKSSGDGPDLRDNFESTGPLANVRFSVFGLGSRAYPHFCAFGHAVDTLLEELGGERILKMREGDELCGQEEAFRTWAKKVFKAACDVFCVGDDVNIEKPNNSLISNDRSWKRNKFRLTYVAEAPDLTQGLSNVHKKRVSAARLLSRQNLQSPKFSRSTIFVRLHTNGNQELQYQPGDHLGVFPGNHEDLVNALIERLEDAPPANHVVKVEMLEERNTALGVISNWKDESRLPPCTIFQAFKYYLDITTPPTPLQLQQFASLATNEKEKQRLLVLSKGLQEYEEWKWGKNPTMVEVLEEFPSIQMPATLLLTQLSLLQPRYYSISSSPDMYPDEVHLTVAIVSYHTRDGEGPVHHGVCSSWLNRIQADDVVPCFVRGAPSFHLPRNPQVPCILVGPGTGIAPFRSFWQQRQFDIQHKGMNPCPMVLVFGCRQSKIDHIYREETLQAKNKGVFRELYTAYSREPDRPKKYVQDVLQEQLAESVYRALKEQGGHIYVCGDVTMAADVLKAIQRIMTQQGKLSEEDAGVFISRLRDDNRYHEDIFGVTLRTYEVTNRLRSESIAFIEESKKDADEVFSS

Row | Ks [1] | Ks [2] | inhibition [3] | inhibition [4] | Ki [5] | Ki [6] | Ki [7] | Activity [4] | SMILES | inhibition (INH) [8]
1 | 3.2 µM | 1.9 µM |  |  |  |  |  |  | N=C(NO)NCCC[C@H](N)C(=O)O | 
2 |  |  | Active | Active |  |  |  |  | N=C(Nc1cccc(OCC(O)c2cccc(NC(=N)c3cccs3)c2)c1)c1cccs1 (stereo not given) | 
3 | 16 µM | 19 µM | Active | Active |  |  |  |  | Cc1cc(N)nc(CCc2cc(CCCN)cc(CCc3cc(C)cc(N)n3)c2)c1 | 
4 | 15 µM | 47 µM | Active | Active |  |  |  |  | Cc1cc(N)nc(CCc2cc(CN)cc(CCc3cc(C)cc(N)n3)c2)c1 | 
5 |  |  | Active | Active | 1.27 µM | 1.56 µM | 12.8 µM |  | Cc1cc(N)nc(CCc2cc(C#N)cc(NCCc3ccccn3)c2)c1 | 
6 | 12 µM | 19 µM | Active | Active | 0.196 µM | 11.8 µM | 14.4 µM |  | CNc1cc(C)cc(CCc2cc(C#N)cc(CCc3cc(C)cc(N)n3)c2)n1 | 
7 | 0.91 µM | 1.9 µM | Active |  |  |  |  | 49.2% | Cc1cc(N)nc(CCc2cc(N)cc(CCc3cc(C)cc(N)n3)c2)c1 | 36%
8 | 10 µM | 12 µM | Active | Active | 0.22 µM |  | 7.1 µM |  | Cc1cc(N)nc(CCc2cc(CN)cc(CCc3ccc4cc[nH]c4n3)c2)c1 | 
